Measurements taken from article PMC11995438 (Bioorganic & medicinal chemistry, 2023).
pIC50: −log10 of the molar value. Converted amounts (≈) assume the structure as drawn. “Also recorded” adds a separate entry of the source. One block for each molecule: values may come before it. *1 amine or outer side, *2 acyl side, *3 side chain or, on linkers, in order; H or OH if unused. Where a SMILES comes first, the peptide text is derived from it. [ ]: non-standard residue; d: D form. X1 = CN([C@H](C(=O)[*:2])[C@@H](O)C(N)=O)[*:1]; Pro(4S-Me) = C[C@@H]1CN[C@H](C(=O)O)C1; N(OH)Ala = C[C@H](NO)C(=O)O; Lac = C[C@H](O)C(=O)O; Dha = C=C(N)C(=O)O

Legend:
[1] = target: human MDR1/P-gp (Homo sapiens, UniProt P08183); experiment: MDCK-MDR1 permeability assay; settings: dog, MDCK-MDR1, pH 7.4
[2] = target: human efflux transporter MDR1/P-gp (MDCK cells) (Homo sapiens, UniProt P08183); experiment: MDCK-MDR1 permeability assay; settings: for Permeability-MDCK-PgP Substrate?: P-gp substrate classification
[3] = target: T1, gatorbulin site of tubulin (Bos taurus, UniProt P81947+Q6B856); experiment: Binding constants by MTC displacement; parameters: species or system calf; settings: 10 μM tubulin plus 10 μM MTC, compound up to 100 μM
[4] = target: T2, CYP1A2 (Homo sapiens, UniProt P05177); experiment: P450 inhibition in human hepatic microsomes, CYP1A2; format: in vitro ADME; settings: for Human P450 Inhibition 1A2 %Inh.: at 10 μM
T2 sequence (P05177 1-516): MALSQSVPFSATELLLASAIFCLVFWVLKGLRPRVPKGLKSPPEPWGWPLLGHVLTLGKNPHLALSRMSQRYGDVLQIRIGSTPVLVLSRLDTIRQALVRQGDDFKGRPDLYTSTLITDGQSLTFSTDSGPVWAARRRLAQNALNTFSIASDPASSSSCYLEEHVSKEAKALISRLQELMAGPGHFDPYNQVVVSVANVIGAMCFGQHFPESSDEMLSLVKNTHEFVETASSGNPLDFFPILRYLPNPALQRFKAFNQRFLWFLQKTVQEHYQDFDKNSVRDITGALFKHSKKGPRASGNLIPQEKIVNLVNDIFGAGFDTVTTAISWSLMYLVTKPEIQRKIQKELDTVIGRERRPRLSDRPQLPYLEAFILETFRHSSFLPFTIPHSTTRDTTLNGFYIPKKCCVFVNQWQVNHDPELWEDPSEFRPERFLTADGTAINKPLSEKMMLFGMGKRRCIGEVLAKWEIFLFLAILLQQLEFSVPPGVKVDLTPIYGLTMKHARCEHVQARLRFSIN

[5] = target: CYP2C9 (Homo sapiens, UniProt P11712); experiment: P450 inhibition in human hepatic microsomes, CYP2C9; format: in vitro ADME; settings: for Human P450 Inhibition 2C9 %Inh.: at 10 μM
[6] = PAMPA permeability; format: in vitro ADME; settings: for Permeability-PAMPA Predicted level: predicted from PAMPA; for Permeability-PAMPA Tested: 5 μM, pH 7.4, 5 hours
[7] = target: CYP2D6 (Homo sapiens, UniProt P10635); experiment: P450 inhibition in human hepatic microsomes, CYP2D6; format: in vitro ADME; settings: for Human P450 Inhibition 2D6 %Inh.: at 10 μM
[8] = target: T3, CYP3A4 (Homo sapiens, UniProt P08684); experiment: in vitro; settings: microsomes
[9] = test system: SK-OV-3 ovarian cancer cells; experiment: MTT viability assay, SK-OV-3; format: cell-based; settings: for pIC50: read-out: IC50 SK-OV-3, 48 h
[10] = test system: HeLa cervical cancer cells; experiment: MTT viability assay, HeLa; format: cell-based; settings: read-out: IC50 HeLa, 48 h
In short: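 HeLa cells grown in DMEM with 10 % FBS at 37 °C, 5 % CO₂. Seeded at 5000 cells/well, attached overnight, then exposed to a concentration series of test compound or 0.5 % DMSO. MTT read-out 48 h after treatment. IC50 by non-linear regression; mean ± SD, n = 3.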

[11] = Kinetic solubility in pH 7.4 phosphate buffered saline; format: physicochemical; settings: 1% DMSO, 24 hours, top concentration 100 μM
[12] = Plasma protein binding by equilibrium dialysis, human plasma; format: in vitro ADME; settings: for Plasma Protein Binding Human (%free): 2 μM, equilibrium dialysis 6 h, 37 °C
[13] = Plasma protein binding by equilibrium dialysis, mouse plasma; format: in vitro ADME; settings: for Plasma Protein Binding Mouse (%free): 2 μM, equilibrium dialysis 6 h, 37 °C
[14] = target: T3, CYP3A4; experiment: P450 inhibition in human hepatic microsomes, CYP3A4; settings: at 10 μM
[15] = Hepatic microsomal stability, human; format: in vitro ADME; settings: liver microsomes, pH 7.4
[16] = Hepatic microsomal stability, mouse; format: in vitro ADME; settings: liver microsomes, pH 7.4
[17] = test system: α-tubulin; experiment: Immunoblot analysis of α-tubulin levels in SK-OV-3 cells; format: cell-based; settings: 16 h
In short: (§1)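 SK-OV-3 cells seeded at 2 × 10⁵/well and attached 24 h. Medium replaced, then ±1 h preincubation with 10 µM MG-132 before test compound or 0.5 % DMSO for 16 h. Whole-cell lysates normalised by BCA, run on 4–12 % SDS-PAGE, blotted to PVDF and detected by chemiluminescence. Densitometry of a representative blot, normalised to GAPDH and to DMSO without MG-132.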

[18] = test system: β-tubulin; experiment: Immunoblot analysis of β-tubulin levels in SK-OV-3 cells; format: cell-based; settings: 16 h
In short: as §1

[19] = target: T1, gatorbulin site of tubulin; settings: cited from earlier work
[20] = test system: SK-OV-3-MDR1-M6/6 cell line; settings: cited from earlier work
[21] = human, liver microsomes, probe tolbutamide, hydroxylation to hydroxytolbutamide
[22] = human, liver microsomes, probe bufuralol, hydroxylation to 4'-hydroxybufuralol

Molecule: COc1cc([C@@H]2c3cc4c(cc3[C@H](O)[C@H]3COC(=O)[C@H]23)OCO4)cc(OC)c1OC [podophyllotoxin, reference compound]
- Kb (binding affinity, MTC) [3]: 1.5e+07 M⁻¹

Molecule: Cc1nc2c([nH]1)c(=O)n(C)c(=O)n2Cc1ccco1 [Fur, furafylline]
- inhibition at 40 µM ([4]; human, microsomes): 82%
- inhibition at 40 µM [5, 21]: < 10%
- inhibition at 40 µM [7, 22]: < 10%
- inhibition at 40 µM [8]: < 10%

Molecule: gatorbulin-2 [GB2]
- MTC displacement [3]: no MTC displacement
- pIC50 [9]: < 4.00
- pIC50 [10]: < 4.00
- Solubility Kinetic [11]: > 100 µM
- Human P450 Inhibition 1A2 %Inh. [4]: < 10 %Inh.
- Human P450 Inhibition 2C9 %Inh. [5]: 18 %Inh.
- Human P450 Inhibition 2D6 %Inh. [7]: < 10 %Inh.
- Plasma Protein Binding Human (%free) [12]: 60 %free
- Plasma Protein Binding Mouse (%free) [13]: 88 %free
- Permeability-PAMPA Tested [6]: 8.2 10^−6 cm/s
- Permeability-PAMPA Predicted level [6]: high
- Human P450 Inhibition 3A4 %Inh. [14]: < 10 %Inh.

Molecule: CC(=O)N1CCN(c2ccc(OCC3COC(Cn4ccnc4)(c4ccc(Cl)cc4Cl)O3)cc2)CC1 (centres unmarked) [Ket, ketoconazole]
- inhibition at 1 µM ([4]; human, liver microsomes): 13%
- inhibition at 1 µM [5, 21]: 39%

Molecule: CCN(CC)CCNC(=O)c1c(C)[nH]c(/C=C2\C(=O)Nc3ccc(F)cc32)c1C [Sun, sunitinib]
- half-life at 1 µM [15]: 34.5 min
- half-life at 1 µM [16]: 13.5 min

Molecule: NC(=O)N1c2ccccc2C=Cc2ccccc21 [Car, carbamazepine, reference compound]
- fraction unbound at 6 h, 2 µM ([12]; human, plasma): 0.25
- fraction unbound at 6 h, 2 µM ([13]; mouse, plasma): 0.36

Molecule: C=C1NC(=O)[C@H](C)N(O)C(=O)[C@H]([C@@H](O)C(N)=O)N(C)C(=O)[C@H](C)OC(=O)[C@@H]2C[C@H](C)CN2C1=O [GB1, Gatorbulin-1] (cyclo([Dha][Pro(4S-Me)][Lac][X1][N(OH)Ala]))
- Kb (binding affinity, MTC) ([3]; listed as GB1 (1a)): 2.2 ± 0.7 × 10^6 M^−1
- concentration at which active ([9]; SK-OV-3 and HeLa cells, 48 h): submicromolar
- pIC50 [9]: 6.67
- pIC50 [10]: 6.23
- reduction of α-tubulin levels ([17]; 10 μM): 80%
- effect on α- and β-tubulin levels ([17]; without MG132): induced a reduction of both α- and β-tubulin levels
- depletion of β-tubulin ([18]; 3.2 μM): 80%
- preference for β-tubulin over α-tubulin depletion [18]: ~ 3 fold
- Solubility Kinetic [11]: > 100 µM
- Human P450 Inhibition 1A2 %Inh. [4]: 13 %Inh.
- Human P450 Inhibition 2C9 %Inh. [5]: < 10 %Inh.
- Human P450 Inhibition 2D6 %Inh. [7]: 11 %Inh.
- Plasma Protein Binding Human (%free) [12]: 76 %free
- Plasma Protein Binding Mouse (%free) [13]: 80 %free
- Permeability-PAMPA Tested [6]: 4.5 10^−6 cm/s
- Permeability-PAMPA Predicted level [6]: high
- binding affinity reported previously [19]: 1.01e+06 M⁻¹
- effectiveness in P-gp overexpressing cells versus parental line [20]: less effective
- Permeability-MDCK-PgP Mean Papp A to B ([2]; 2 μM, 90 minutes): 1.8 10^−6 cm/s
- Permeability-MDCK-PgP Mean Papp B to A ([2]; 2 μM, 90 minutes): 1.6 10^−6 cm/s
- Permeability-MDCK-PgP Substrate? [2]: not a P-gp substrate or is a poor P-gp substrate; also recorded: poor or non-
- Human P450 Inhibition 3A4 %Inh. [14]: < 10 %Inh.

Further lines, results first:

- Papp A→B at 90 min, 2 µM [1]: 1.9 ×10⁻⁶ cm/s
- Papp B→A at 90 min, 2 µM [1]: 1.5 ×10⁻⁶ cm/s
- efflux ratio at 90 min, 2 µM [1]: 0.8
- Permeability-MDCK-PgP Substrate? [2]: poor or non-
Molecule: CC(C)(C)NCC(O)COc1cccc2c1CC(O)C(O)C2 (centres unmarked) [Nad, nadolol]

- inhibition at 10 µM ([4]; human, liver microsomes): < 10%
- inhibition at 10 µM [5, 21]: < 10%
- Papp A→B at 90 min, 2 µM [1]: 1.6 ×10⁻⁶ cm/s
- Papp B→A at 90 min, 2 µM [1]: 11.1 ×10⁻⁶ cm/s
Molecule: C=C[C@H]1C[N@@]2CC[C@H]1C[C@@H]2[C@@H](O)c1ccnc2ccc(OC)cc12 [Qui, quinidine]

- Papp at 5 h, 5 µM ([6]; PAMPA, pH 7.4): 5.7 ×10⁻⁶ cm/s
- Permeability-PAMPA Predicted level [6]: high
Molecule: CC(C)NCC(O)COc1cccc2ccccc12 (centres unmarked) [Pro, propranolol, reference compound]

- Solubility Kinetic [11]: 1.3 µM (≈ 1.11 µg/mL)
Molecule: CC(=O)O[C@H]1C(=O)[C@@]2(C)[C@H]([C@H](OC(=O)c3ccccc3)[C@]3(O)C[C@H](OC(=O)[C@H](O)[C@@H](NC(=O)c4ccccc4)c4ccccc4)C(C)=C1C3(C)C)[C@]1(OC(C)=O)CO[C@@H]1C[C@@H]2O [Pac, paclitaxel, reference compound]

- Permeability-PAMPA Predicted level [6]: low
Molecule: CNC(=C[N+](=O)[O-])NCCSCc1ccc(CN(C)C)o1 [Ran, ranitidine, reference compound]

- inhibition at 10 µM ([4]; human, liver microsomes): < 10%
- inhibition at 10 µM [7, 22]: < 10%
Molecule: Nc1ccc(S(=O)(=O)Nc2ccnn2-c2ccccc2)cc1 [Sul, sulfaphenazole, reference compound]
